Compounds with a hit are over-represented: about 3.7% of the library has one in this group of screens.
Kir21 inh: Kir2.1 (mouse) channel inhibition | HEK293-Kir2.1, FluxOR thallium flux fluorescence; stronger effect = lower value | B-score at 10 µM | hit rate 0.85% among 310,000 | AID 1672;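 active means fluorescence ratio B-score at or below minus 3 SD of library scores, with starting-brightness B-score within 2 SD, cut at about -4.2 in these data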;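 further: channel flux triggered by added potassium and thallium sulfate stimulus; B-score of peak minus minimum fluorescence over baseline after thallium stimulus; more negative B-score means stronger Kir2.1 block with less thallium influx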
Target sequence (P35561 whole entry, looked up): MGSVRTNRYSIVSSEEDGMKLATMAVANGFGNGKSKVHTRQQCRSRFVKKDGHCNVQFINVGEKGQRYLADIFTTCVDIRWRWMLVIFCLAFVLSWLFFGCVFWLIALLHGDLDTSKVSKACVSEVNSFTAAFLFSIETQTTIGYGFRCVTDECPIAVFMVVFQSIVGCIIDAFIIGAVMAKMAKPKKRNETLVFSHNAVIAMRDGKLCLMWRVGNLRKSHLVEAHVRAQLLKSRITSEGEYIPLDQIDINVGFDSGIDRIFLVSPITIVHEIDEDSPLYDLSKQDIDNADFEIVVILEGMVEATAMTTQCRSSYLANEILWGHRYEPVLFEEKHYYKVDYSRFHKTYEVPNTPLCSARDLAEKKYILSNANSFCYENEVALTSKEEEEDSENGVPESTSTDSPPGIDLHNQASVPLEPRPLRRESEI
hERG rescue: compounds protecting human hERG from proarrhythmic drug block; CHO-hERG, FluxOR thallium flux, dofetilide IC70 present; activation (rescue from dofetilide block), less the hit threshold, % at 10 µM; hit rate 0.51% among 310,000; AID 1511;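 active means activation above the mean of controls blocked by dofetilide plus 5 SD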;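 further: thallium influx through hERG after potassium depolarization seen as dye fluorescence rise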
KCNK3 inh: human KCNK3 channel inhibition, primary screen; O14649; CHO-KCNK3 thallium flux, FluxOR fluorescence; stronger effect = lower value; B-score at 10 µM; hit rate 0.84% among 340,000; AID 602410;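 active means B-score under library mean minus 4 SD, starting fluorescence ratio at most library mean plus 5 SD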;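 further: more negative B-score means stronger inhibition of thallium flux through KCNK3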
KCNQ1 block: blocks the human KCNQ1 potassium channel; CHO-K1 KCNQ1, FluxOR thallium flux fluorescence; stronger effect = higher value; B-score at 10 µM; hit rate 1.3% among 310,000; P51787; AID 2642;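 active means compounds whose thallium flux B-score, printed positive for inhibition, exceeds three library SD while starting fluorescence stays within three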;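 further: channel opened by potassium depolarization with thallium stimulus after 20 min compound exposure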
KCNQ1 act: potentiates or activates the human KCNQ1 potassium channel | hit rate 0.35% among 310,000 | B-score at 10 µM | AID 2648 | CHO-K1 KCNQ1, thallium flux FluxOR fluorescence; stronger effect = higher value | P51787;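 active means fluorescence ratio B-score, a plate-corrected score, at least three library SD, with initial intensity B-score within 5 SD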
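Medium – assay buffer, equal DMSO in all wells · Material – CHO-K1 cell line with stable KCNQ1 potassium channel expression · Signal – kinetic FluxOR thallium fluorescence, 10-s 1-Hz baseline, 110-s post-stimulus read · Compound – single concentration per compound, DMSO matched to controls · Schedule – 37 °C overnight plating, 90-min dark dye load, 20-min compound pretreatment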
KCNK9 block: blocks the human KCNK9 two-pore domain potassium channel | hit rate 1.2% among 310,000 | Q9NPC2 | AID 488922 | HEK293 KCNK9, FluxOR thallium flux fluorescence; stronger effect = lower value | B-score at 10 µM;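 active means ratio B-score over 3 SD below the library mean, with starting fluorescence within 5 SD of its mean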;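 further: negative B-score means less thallium flux so channel inhibition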
KCNK3 confirm: human KCNK3 channel inhibition, confirmation assay. hit rate 99% among 2,400. CHO-KCNK3 thallium flux, FluxOR fluorescence; 0% buffer, 100% carvedilol maximal block. ratio percent of control, % at 10 µM. shares compounds with KCNK3 inh;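 active means ratio percent of control, averaged over triplicates, above buffer control mean plus 5 SD, cut at about 64% in these data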;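 further: ratio is the fluorescence rise from min to max over baseline after thallium stimulus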
KCNK3 noninduced: counter-screen for KCNK3 inhibitors: effect in non-induced cells. shares compounds with KCNK3 inh. non-induced KCNK3 parental cells, FluxOR thallium flux; stronger effect = lower value. thallium flux ratio (lower = more inhibition) at 10 µM. hit rate 40% among 2,400. AID 651747;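 active means thallium flux ratio, averaged over three wells, more than 5 SD below the buffer control mean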;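 further: host cells are CHO cells without KCNK3 induction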
Of the large screens only hits and unclear results are named; the others gave an inactive call (follow-up assays come after a bar, where shown).

CC1CCc2c(sc(NC(=O)CSc3nc4c(c(C(F)(F)F)n3)CCc3ccccc3-4)c2C(N)=O)C1 (stereo unspecified)	none
C=CCc1cc(C)ccc1OCCCC(C(=O)OCC)C(=O)OCC	KCNK3 inh -12 | KCNK3 confirm 101 | KCNK3 noninduced inactive
Cc1ccc(NC(=O)c2cccc3c2-c2ccccc2C3=O)cc1C	KCNK3 inh -9.3 | KCNK3 confirm 108 | KCNK3 noninduced inactive
CN1CCN(C2=C(Cl)C(=O)c3ccccc3C2=O)CC1	KCNK3 inh -14.3 (no result: Kir21 inh, hERG rescue, KCNQ1 block, KCNQ1 act, KCNK9 block) | KCNK3 confirm 160.0 | KCNK3 noninduced 0.0567
O=[N+]([O-])c1c(C(Cl)Cl)nn(-c2ccccc2)c1N1CCCC1	none
C#CCN1C(C)=C(C(=O)OC)C(c2cccc([N+](=O)[O-])c2)C(C(=O)OCC)=C1C (stereo unspecified)	KCNK3 inh -12.1 (no result: Kir21 inh, hERG rescue, KCNQ1 block, KCNQ1 act, KCNK9 block) | KCNK3 confirm 109.0 | KCNK3 noninduced inactive
COc1cc(CNC2CCCCCC2)cc(OC)c1O	none
COc1ccccc1CC(=O)N1CCOCC1	none
Cc1ccc(NC(=O)CSCc2ccc(F)cc2)cc1	none
O=C(CSc1nc2ccccc2[nH]1)N1CCCCC1	none
Cc1noc(-c2ccccc2)c1NC(=O)Nc1ccc(Cl)cc1	KCNK3 inh -11 | KCNK3 confirm 106 | KCNK3 noninduced inactive
Cc1cc(CN2CCOCC2)c(O)c(C2(C)CCCCC2)c1	KCNK3 inh -9.68 | KCNK3 confirm 108.3 | KCNK3 noninduced inactive
CC1=Nc2ccccc2/C1=C/c1sc(=N)n(-c2nccs2)c1O	KCNK3 inh -10, KCNQ1 block 10 | KCNK3 confirm 175 | KCNK3 noninduced 0.089
CCN1C(=O)[C@@H]2[C@@H](c3ccc(-c4ccc(F)cc4)c(OC)c3)N3CCC[C@@]3(C(=O)OC)[C@@H]2C1=O	none (no result: Kir21 inh, hERG rescue, KCNQ1 block, KCNQ1 act, KCNK9 block)
Oc1ccccc1/C=N/NC(=S)NC1CC2C=CC1C2 (stereo unspecified)	none
COc1ccc(OC)c(-c2csc(N(Cc3ccco3)C(=O)c3ccco3)n2)c1	KCNK3 inh -11.9, KCNK9 block -7.28 | KCNK3 confirm 101.7 | KCNK3 noninduced inactive
Cc1ccccc1-c1cc(-c2ccccc2O)on1	KCNK3 inh -9.2 | KCNK3 confirm 118 | KCNK3 noninduced inactive
NC(=O)CCn1c2ccccc2c2ccccc21	none
O=C(CCc1ccccc1)N/N=C\C1CC=CCC1 (stereo unspecified)	none
CCOc1ccc(NC(=S)N(CCc2c(C)[nH]c3ccc(C)cc23)Cc2cccnc2)cc1	KCNK3 inh -9.86 | KCNK3 confirm 92.0 | KCNK3 noninduced 0.144
CCOC(=O)C1=C(C)N(C)C(=S)N(C)C1c1ccc(OC)cc1 (stereo unspecified)	none
COc1ccc(CCN2C(=S)N(C)C(=O)C2CC(=O)Nc2ccc(OC)cc2)cc1 (stereo unspecified)	KCNK3 inh -9.2 | KCNK3 confirm 86.3 | KCNK3 noninduced 0.147
Cc1onc(-c2ccccc2)c1-c1ccnn1S(=O)(=O)c1ccc(Cl)cc1	KCNK3 inh -9.43 | KCNK3 confirm 103.3 | KCNK3 noninduced inactive
CCN(CC)C(=O)[C@H]1CC(CC(=O)NCCC2=CCCCC2)C(=O)N2CCc3c([nH]c4ccc(OC)cc34)[C@]12C (stereo partly specified)	none (no result: Kir21 inh, hERG rescue, KCNQ1 block, KCNQ1 act, KCNK9 block)
O=c1[nH]nc(Br)c(=O)n1C(c1ccccc1)c1ccccc1	none (no result: Kir21 inh, hERG rescue, KCNQ1 block, KCNQ1 act, KCNK9 block)
COc1cccc(C(=O)Nc2sc(C(C)C)cc2C(N)=O)c1OC	none
COc1cc(C(=O)N/N=C/c2ccc(OC(=O)c3cccc(C)c3)c(OC)c2)ccc1O	KCNK3 inh -8.7, KCNQ1 block 8 | KCNK3 confirm 82 | KCNK3 noninduced inactive
COc1ccc(-c2cc(OC)c3c(C)oc(C)c3c(=O)c2)cc1OC	KCNK3 inh -9.03 | KCNK3 confirm 112.7 | KCNK3 noninduced 0.145
COc1cccc(CNCc2cccnc2)c1OCc1ccccc1	none
O=C(COc1cc(F)ccc1[N+](=O)[O-])Nc1cccc(S(=O)(=O)NC2=NCCC2)c1	none (no result: Kir21 inh, hERG rescue, KCNQ1 block, KCNQ1 act, KCNK9 block)
CC1(c2cccs2)CC(c2cccs2)=C(C#N)C(=O)N1 (stereo unspecified)	none
CCOc1ccccc1NC(=O)CSc1nc(=O)n(CCCN2CCOCC2)c2c1CCCC2	none
COc1ccc(/C=C/C(=O)c2ccc([N+](=O)[O-])o2)cc1	KCNK3 inh -10.7 | KCNK3 confirm 99.0 | KCNK3 noninduced inactive
CC1Cc2ccccc2N1S(=O)(=O)c1cccs1 (stereo unspecified)	KCNK3 inh -9.41 | KCNK3 confirm 123.7 | KCNK3 noninduced 0.131
C=CCNC1=C(Cl)C(=O)c2ccccc2C1=O	none
O=C1/C(=C/C=C/c2ccccc2)Oc2c1ccc(O)c2CN1CCN(CCO)CC1	none
COc1ccccc1OCC(=O)N/N=C/c1c(O)ccc2ccccc12	KCNK3 inh -10.2, KCNK9 block -8.6 | KCNK3 confirm 132.3 | KCNK3 noninduced inactive
Cc1cccc(N(C(=O)c2snc(C(N)=O)c2N)C(C(=O)NCC2CCCO2)c2ccc3ncccc3c2)c1 (stereo unspecified)	none
CC1CCN(c2ccccc2NC(=O)c2ccc(Br)o2)CC1	KCNK3 inh -9, KCNK9 block -8 | KCNK3 confirm 126 | KCNK3 noninduced 0.15
COCCN(C(=O)CC1C(=O)NCCN1Cc1ccc(-c2ccccc2)cc1)C(C)C (stereo unspecified)	none
Cc1cccc(OCCCn2c(=O)oc3ccc(C)cc32)c1	KCNK3 inh -9.3 | KCNK3 confirm 94 | KCNK3 noninduced inactive
COc1ccc(/C=N/NC(=O)c2cc(-c3ccccc3OC)nc3ccccc23)cc1COC(C)=O	KCNK3 inh -11.4 | KCNK3 confirm 97.3 | KCNK3 noninduced inactive
CCOc1ccc(C(=O)C(C)OC(=O)C2CCN(c3ccc(C(F)(F)F)cn3)CC2)cc1 (stereo unspecified)	KCNK3 inh -9.36, KCNQ1 block 8 | KCNK3 confirm 82.7 | KCNK3 noninduced 0.158
CN(CC(=O)Nc1ccc(F)cc1Cl)Cc1cccs1	KCNK3 inh -9.55 | KCNK3 confirm 84.7 | KCNK3 noninduced inactive
O=C(OCC#CCSc1nc2ccccc2o1)c1cc2ccccc2o1	KCNK3 inh -11 | KCNK3 confirm 105 | KCNK3 noninduced 0.15
NC(=O)C1CCN(C(=O)C2CC(=O)N(c3ccc4c(c3)OCCO4)C2)CC1 (stereo unspecified)	none (no result: Kir21 inh, hERG rescue, KCNQ1 block, KCNQ1 act, KCNK9 block)
CC(=O)NC1C(=O)N(C)c2ccc(Br)cc21 (stereo unspecified)	none

Bioassay records: PubChem, Johns Hopkins Ion Channel Center
